Laboratory results as given in ChEMBL document CHEMBL2202994, “Heteroaryl urea inhibitors of fatty acid amide hydrolase: structure-mutagenicity relationships for arylamine metabolites” (Bioorg Med Chem Lett, 2012).

Key:
[1] = test system: Salmonella typhimurium; test: Genotoxicity in Salmonella typhimurium TA98 by Ames test in presence of S9 fractions; type: toxicity, organism-based, S9 Fraction; details: salmonella enterica subsp. enterica serovar typhimurium
How it was run: (§1)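 Ames II liquid fluctuation microplate variant of the bacterial reverse mutation assay, run on the free heteroaryl amines released from the urea inhibitors. The TAMix strain mixture (TA7001–TA7006) detects base-pair substitutions and TA98 detects frameshift mutations. For metabolic activation, compounds were preincubated with rat liver S9 extract or run without it. Results were scored as positive or negative.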

[2] = test system: Salmonella typhimurium; test: Genotoxicity in Salmonella typhimurium TAMix by Ames test in presence of S9 fractions; type: toxicity, organism-based, S9 Fraction; details: salmonella enterica subsp. enterica serovar typhimurium; how it was run: as §1
[3] = target: T1, Fatty-acid amide hydrolase 1 (Rattus norvegicus, UniProt P97612); test: Inhibition of rat FAAH preincubated for 60 mins
T1 sequence (P97612 whole entry): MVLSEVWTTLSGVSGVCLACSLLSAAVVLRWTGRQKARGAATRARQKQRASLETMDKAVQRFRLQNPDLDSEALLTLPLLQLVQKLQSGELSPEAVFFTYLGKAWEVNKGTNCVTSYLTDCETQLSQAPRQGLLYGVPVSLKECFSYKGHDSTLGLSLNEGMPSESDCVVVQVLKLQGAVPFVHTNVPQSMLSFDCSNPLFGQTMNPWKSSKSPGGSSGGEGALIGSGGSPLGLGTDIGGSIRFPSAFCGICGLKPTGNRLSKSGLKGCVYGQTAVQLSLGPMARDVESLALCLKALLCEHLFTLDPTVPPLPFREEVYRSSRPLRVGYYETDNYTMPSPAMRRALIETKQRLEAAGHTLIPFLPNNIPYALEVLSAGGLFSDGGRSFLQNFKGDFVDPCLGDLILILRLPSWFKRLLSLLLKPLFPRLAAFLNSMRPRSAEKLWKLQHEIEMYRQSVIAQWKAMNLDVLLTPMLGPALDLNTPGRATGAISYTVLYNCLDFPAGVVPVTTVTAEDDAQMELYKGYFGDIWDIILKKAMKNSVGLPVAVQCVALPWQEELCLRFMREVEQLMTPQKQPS

[4] = test system: Salmonella typhimurium; test: Genotoxicity in Salmonella typhimurium TA98 by Ames test in absence of S9 fractions; type: toxicity, organism-based; details: salmonella enterica subsp. enterica serovar typhimurium; how it was run: as §1
[5] = test system: Salmonella typhimurium; test: Genotoxicity in Salmonella typhimurium TAMix by Ames test in absence of S9 fractions; type: toxicity, organism-based; details: salmonella enterica subsp. enterica serovar typhimurium; how it was run: as §1
[6] = target: T2, Fatty-acid amide hydrolase 1 (Homo sapiens, UniProt O00519); test: Inhibition of human FAAH preincubated for 60 mins
T2 sequence (O00519 whole entry): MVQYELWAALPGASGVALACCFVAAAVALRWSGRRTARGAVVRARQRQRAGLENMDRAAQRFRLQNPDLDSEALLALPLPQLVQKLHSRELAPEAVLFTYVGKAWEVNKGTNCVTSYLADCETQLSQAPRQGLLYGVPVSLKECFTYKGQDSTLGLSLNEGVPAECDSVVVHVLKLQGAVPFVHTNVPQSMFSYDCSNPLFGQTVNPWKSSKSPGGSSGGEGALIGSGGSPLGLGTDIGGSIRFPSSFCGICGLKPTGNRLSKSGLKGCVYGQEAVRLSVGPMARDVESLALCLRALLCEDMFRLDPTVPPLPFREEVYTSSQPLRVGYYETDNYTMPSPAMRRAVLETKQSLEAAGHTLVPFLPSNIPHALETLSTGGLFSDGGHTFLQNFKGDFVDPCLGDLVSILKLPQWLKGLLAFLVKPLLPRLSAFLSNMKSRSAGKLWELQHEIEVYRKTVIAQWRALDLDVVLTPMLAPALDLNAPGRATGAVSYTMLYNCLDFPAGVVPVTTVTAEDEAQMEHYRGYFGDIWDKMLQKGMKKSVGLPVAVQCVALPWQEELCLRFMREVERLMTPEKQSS

SMILES | Activity [1] | Activity [2] | IC50 [3] | Activity [4] | Activity [5] | IC50 [6]
O=C(Nc1cccc2cn[nH]c12)N1CCN(Cc2cccc(Oc3ccc(Cl)cc3)c2)CC1 | Toxic | Toxic | 6000 nM | – | – | –
O=C(Nc1ccccc1)N1CCN(Cc2cccc(Oc3ccc(Cl)cc3)c2)CC1 | Non-toxic | Non-toxic | 300 nM | Non-toxic | Non-toxic | 6 nM
O=C(Nc1noc2ncccc12)N1CCN(Cc2cccc(Oc3ccc(Cl)cc3)c2)CC1 | Non-toxic | Non-toxic | 14 nM | Non-toxic | Non-toxic | –
O=C(Nc1nocc1Cl)N1CCN(Cc2cccc(Oc3ccc(Cl)cc3)c2)CC1 | Toxic | Toxic | 20 nM | Toxic | Toxic | –
O=C(Nc1nnn[nH]1)N1CCN(Cc2cccc(Oc3ccc(Cl)cc3)c2)CC1 | Non-toxic | Non-toxic | 46 nM | Non-toxic | Non-toxic | –
O=C(Nc1noc2cnccc12)N1CCN(Cc2cccc(Oc3ccc(Cl)cc3)c2)CC1 | Non-toxic | Non-toxic | 0.7 nM | Non-toxic | Non-toxic | –
O=C(Nc1cccc2nsnc12)N1CCN(Cc2cccc(Oc3ccc(Cl)cc3)c2)CC1 | Non-toxic | Non-toxic | 25 nM | Non-toxic | Non-toxic | –
O=C(Nc1cnc2cc[nH]c2c1)N1CCN(Cc2cccc(Oc3ccc(Cl)cc3)c2)CC1 | Toxic | Toxic | 1100 nM | – | – | –
O=C(Nc1cc[nH]n1)N1CCN(Cc2cccc(Oc3ccc(Cl)cc3)c2)CC1 | Non-toxic | Non-toxic | 150 nM | Non-toxic | Non-toxic | –
O=C(Nc1cn2ccccc2n1)N1CCN(Cc2cccc(Oc3ccc(Cl)cc3)c2)CC1 | Non-toxic | Non-toxic | > 10000 nM | Non-toxic | Non-toxic | > 10000 nM
O=C(Nc1ccc2nccn2c1)N1CCN(Cc2cccc(Oc3ccc(Cl)cc3)c2)CC1 | Non-toxic | Non-toxic | 3600 nM | Non-toxic | Non-toxic | –
O=C(Nc1cccc2nonc12)N1CCN(Cc2cccc(Oc3ccc(Cl)cc3)c2)CC1 | Toxic | Toxic | 120 nM | – | – | –
O=C(Nc1cccnn1)N1CCN(Cc2cccc(Oc3ccc(Cl)cc3)c2)CC1 | Non-toxic | Non-toxic | 93 nM | Non-toxic | Non-toxic | –
O=C(Nc1ccon1)N1CCN(Cc2cccc(Oc3ccc(Cl)cc3)c2)CC1 | Non-toxic | Non-toxic | – | Non-toxic | Non-toxic | –
Cc1nc2cc(NC(=O)N3CCN(Cc4cccc(Oc5ccc(Cl)cc5)c4)CC3)ccc2o1 | Toxic | Toxic | 200 nM | – | – | –
O=C(Nc1cccnc1)N1CCN(Cc2cccc(Oc3ccc(Cl)cc3)c2)CC1 | Non-toxic | Non-toxic | 33 nM | Non-toxic | Non-toxic | 1.4 nM
O=C(Nc1noc2ccncc12)N1CCN(Cc2cccc(Oc3ccc(Cl)cc3)c2)CC1 | Non-toxic | Non-toxic | 2200 nM | Non-toxic | Non-toxic | –
O=C(Nc1cccn2ccnc12)N1CCN(Cc2cccc(Oc3ccc(Cl)cc3)c2)CC1 | Non-toxic | Non-toxic | 3500 nM | Non-toxic | Non-toxic | –
O=C(Nc1cnc2cccnn12)N1CCN(Cc2cccc(Oc3ccc(Cl)cc3)c2)CC1 | Non-toxic | Non-toxic | 53 nM | Non-toxic | Non-toxic | –
O=C(Nc1ccnc2nccn12)N1CCN(Cc2cccc(Oc3ccc(Cl)cc3)c2)CC1 | Non-toxic | Non-toxic | 24 nM | Non-toxic | Non-toxic | –
O=C(Nc1cc2nccn2cn1)N1CCN(Cc2cccc(Oc3ccc(Cl)cc3)c2)CC1 | Non-toxic | Non-toxic | 470 nM | Non-toxic | Non-toxic | –
O=C(Nc1cccc2nccn12)N1CCN(Cc2cccc(Oc3ccc(Cl)cc3)c2)CC1 | Non-toxic | Non-toxic | 5.7 nM | Non-toxic | Non-toxic | –
O=C(Nc1noc2ccccc12)N1CCN(Cc2cccc(Oc3ccc(Cl)cc3)c2)CC1 | Non-toxic | Non-toxic | 8.1 nM | Non-toxic | Non-toxic | –
O=C(Nc1cnc2ccccn12)N1CCN(Cc2cccc(Oc3ccc(Cl)cc3)c2)CC1 | Non-toxic | Non-toxic | 120 nM | Non-toxic | Non-toxic | –
O=C(Nc1noc2cccnc12)N1CCN(Cc2cccc(Oc3ccc(Cl)cc3)c2)CC1 | Non-toxic | Non-toxic | 22 nM | Non-toxic | Non-toxic | –
O=C(Nc1ccn2ccnc2n1)N1CCN(Cc2cccc(Oc3ccc(Cl)cc3)c2)CC1 | Non-toxic | Non-toxic | 2400 nM | Non-toxic | Non-toxic | –
O=C(Nc1cnc2[nH]ccc2c1)N1CCN(Cc2cccc(Oc3ccc(Cl)cc3)c2)CC1 | Toxic | Toxic | 21 nM | – | – | –
O=C(Nc1cncc2ccccc12)N1CCN(Cc2cccc(Oc3ccc(Cl)cc3)c2)CC1 | Toxic | Toxic | 8.3 nM | – | – | –
O=C(Nc1ccn2ccnc2c1)N1CCN(Cc2cccc(Oc3ccc(Cl)cc3)c2)CC1 | Toxic | Toxic | 2600 nM | Toxic | Toxic | –
O=C(Nc1cnccn1)N1CCN(Cc2cccc(Oc3ccc(Cl)cc3)c2)CC1 | Non-toxic | Non-toxic | 150 nM | Non-toxic | Non-toxic | –
